Test results from ChEMBL document CHEMBL5705886, “GSK1070916, a potent Aurora B/C kinase inhibitor with broad antitumor activity in tissue culture cells and human tumor xenograft models” (Mol Cancer Ther, 2009).
pEC50: −log10 of the molar value. Activity calls are given as the source filed them. The calls are words filed in the database; no cut-off is given here.

Assays:
HCT-116 = experiment: Antiproliferative activity against human HCT-116 cells assessed as inhibition of cell viability measured for 6 to 7 days by cell titer glo assay; type: functional, cell-based
In short: (§1)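 Tumor lines plated in recommended growth media, overnight at 37°C, 5% CO2, then given serial dilutions; a T=0 plate read with CellTiter-Glo at dosing. After 6–7 d of exposure, viability read by CellTiter-Glo luminescence. No-cell wells subtracted, data expressed as % of DMSO control.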

COLO 320DM = experiment: Antiproliferative activity against human COLO 320DM cells assessed as inhibition of cell viability measured for 6 to 7 days by cell titer glo assay; type: functional, cell-based; in short: as §1
SK-BR-3 = experiment: Antiproliferative activity against human SK-BR-3 cells assessed as inhibition of cell viability measured for 6 to 7 days by cell titer glo assay; type: functional, cell-based
In short: (§2)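 Cells seeded in recommended growth medium, held overnight at 37°C in 5% CO2, then exposed to serial dilutions of inhibitor for 6–7 d. A time-zero plate was read with CellTiter-Glo at dosing. Luminescent viability read at the end. No-cell wells subtracted as background, data expressed as percent of DMSO control.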

A498 = experiment: Antiproliferative activity against human A498 cells assessed as inhibition of cell viability measured for 6 to 7 days by cell titer glo assay; type: functional, cell-based; in short: as §1
786-0 = experiment: Antiproliferative activity against human 786-0 cells assessed as inhibition of cell viability measured for 6 to 7 days by cell titer glo assay; type: functional, cell-based; in short: as §1
OVCAR-8 = experiment: Antiproliferative activity against human OVCAR-8 cells assessed as inhibition of cell viability measured for 6 to 7 days by cell titer glo assay; type: functional, cell-based; in short: as §2
[1] = Antiproliferative activity against human SKO-007 cells assessed as inhibition of cell viability measured for 6 to 7 days by cell titer glo assay; type: functional, cell-based; in short: as §2
U-266 = experiment: Antiproliferative activity against human U266B1 cells assessed as inhibition of cell viability measured for 6 to 7 days by cell titer glo assay; type: functional, cell-based
SU-DHL-5 = experiment: Antiproliferative activity against human SU-DHL-5 cells assessed as inhibition of cell viability measured for 6 to 7 days by cell titer glo assay; type: functional, cell-based; in short: as §2
JM1 = experiment: Antiproliferative activity against human JM1 cells assessed as inhibition of cell viability measured for 6 to 7 days by cell titer glo assay; type: functional, cell-based
In short: (§3)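 Cells seeded in recommended growth medium, incubated overnight at 37°C in 5% CO2, then exposed to serial dilutions of inhibitor for 6–7 d. A parallel plate was read with CellTiter-Glo at compound addition as a T=0 value. The luminescent viability readout had no-cell background subtracted and was expressed as % of DMSO control.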

Farage = experiment: Antiproliferative activity against human Farage cells assessed as inhibition of cell viability measured for 6 to 7 days by cell titer glo assay; type: functional, cell-based; in short: as §1
MC-CAR = experiment: Antiproliferative activity against human MC-CAR cells assessed as inhibition of cell viability measured for 6 to 7 days by cell titer glo assay; type: functional, cell-based; in short: as §3
GA-10 = experiment: Antiproliferative activity against human GA-10 cells assessed as inhibition of cell viability measured for 6 to 7 days by cell titer glo assay; type: functional, cell-based; in short: as §1
P3HR-1 = experiment: Antiproliferative activity against human P3HR-1 cells assessed as inhibition of cell viability measured for 6 to 7 days by cell titer glo assay; type: functional, cell-based; in short: as §2
MC116 = experiment: Antiproliferative activity against human MC116 cells assessed as inhibition of cell viability measured for 6 to 7 days by cell titer glo assay; type: functional, cell-based; in short: as §3
[2] = Antiproliferative activity against human TO 175.T cells assessed as inhibition of cell viability measured for 6 to 7 days by cell titer glo assay; type: functional, cell-based; in short: as §2
JVM-3 = experiment: Antiproliferative activity against human JVM-3 cells assessed as inhibition of cell viability measured for 6 to 7 days by cell titer glo assay; type: functional, cell-based; in short: as §3
[3] = Antiproliferative activity against human Karpas-231 cells assessed as inhibition of cell viability measured for 6 to 7 days by cell titer glo assay; type: functional, cell-based; in short: as §3
MV4-11 = experiment: Antiproliferative activity against human MV4-11 cells assessed as inhibition of cell viability measured for 6 to 7 days by cell titer glo assay; type: functional, cell-based; in short: as §3
[4] = Antiproliferative activity against human BDCM cells assessed as inhibition of cell viability measured for 6 to 7 days by cell titer glo assay; type: functional, cell-based; in short: as §1
[5] = Antiproliferative activity against human EM-3 cells assessed as inhibition of cell viability measured for 6 to 7 days by cell titer glo assay; type: functional, cell-based; in short: as §1
MOLT-16 = experiment: Antiproliferative activity against human MOLT-16 cells assessed as inhibition of cell viability measured for 6 to 7 days by cell titer glo assay; type: functional, cell-based; in short: as §3
[6] = Antiproliferative activity against human DND41 cells assessed as inhibition of cell viability measured for 6 to 7 days by cell titer glo assay; type: functional, cell-based; in short: as §1
COLO 205 = experiment: Induction of apoptosis in human COLO 205 cells assessed as caspase-3 cleavage at 10 nmol/L incubated for 24 hrs by Western blot analysis; type: functional, cell-based
MCF7 = experiment: Antitumor activity in human MCF7 cells xenografted in SCID mouse assessed as reduction in tumor growth at 50 to 100 mg/kg, ip administered once daily for 5 consecutive days with 2 days off scheduled for 3 cycles measured upto 60 days; type: functional, organism-based; conditions: dose 50-100 mg/kg, time <= 60.0 day
[7] = Toxicity in SCID nude mouse xenografted with human NCI-H460 cells assessed as drug tolerance at 25 to 100 mg/kg, ip administered once daily for 5 consecutive days with 2 days off scheduled for 3 cycles measured upto 60 days; type: organism-based; conditions: in vivo, 1440 h, dose 25-100 mg/kg, time < 60 day
[8] = Toxicity in SCID nude mouse xenografted with human COLO 205 cells assessed as drug tolerance at 25 to 100 mg/kg, ip administered once daily for 5 consecutive days with 2 days off scheduled for 2 cycles measured upto 60 days; type: organism-based; conditions: in vivo, 1440 h, dose 25-100 mg/kg, time 60 day
HL-60 = experiment: Antitumor activity in human HL-60 cells xenografted in SCID mouse assessed as median survival time at 12.5 mg/kg, ip administered once daily for 5 consecutive days with 2 days off scheduled for 2 cycles measured upto 120 days; type: functional; conditions: time <= 120 day
[9] = biological target: Aurora kinase C (Homo sapiens) (UniProt Q9UQB9); experiment: Binding affinity to Aurora C (unknown origin) assessed as dissociation half life
[10] = biological target: Aurora kinase B (Homo sapiens) (UniProt Q96GD4)
MV-4-11 (human) = experiment: Antitumor activity in human MV-4-11 cells xenografted in NOD-SCID mouse assessed as median survival time at 20 mg/kg, ip administered once daily for 5 consecutive days with 2 days off scheduled for 3 cycles measured upto 120 days; conditions: time <= 120 day

Sequence of Aurora kinase C (Homo sapiens) (Q9UQB9 whole entry): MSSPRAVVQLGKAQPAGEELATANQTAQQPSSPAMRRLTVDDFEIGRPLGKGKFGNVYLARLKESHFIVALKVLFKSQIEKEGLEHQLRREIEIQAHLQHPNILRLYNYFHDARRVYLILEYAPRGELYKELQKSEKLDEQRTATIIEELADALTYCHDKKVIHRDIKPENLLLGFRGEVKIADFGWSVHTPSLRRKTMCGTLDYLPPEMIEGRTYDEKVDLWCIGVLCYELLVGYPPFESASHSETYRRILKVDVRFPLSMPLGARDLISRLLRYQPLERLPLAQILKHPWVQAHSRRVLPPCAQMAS
Sequence of Aurora kinase B (Homo sapiens) (Q96GD4 whole entry): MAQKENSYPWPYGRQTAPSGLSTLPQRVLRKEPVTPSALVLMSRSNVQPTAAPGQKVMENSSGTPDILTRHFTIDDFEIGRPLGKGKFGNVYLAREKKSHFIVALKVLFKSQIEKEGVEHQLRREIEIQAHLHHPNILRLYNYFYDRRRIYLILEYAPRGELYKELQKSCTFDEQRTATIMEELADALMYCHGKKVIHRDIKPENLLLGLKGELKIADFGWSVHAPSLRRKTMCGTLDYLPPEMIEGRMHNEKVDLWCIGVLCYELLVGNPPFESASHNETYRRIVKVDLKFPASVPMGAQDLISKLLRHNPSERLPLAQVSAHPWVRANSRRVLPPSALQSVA

In the case of `CCn1cc(-c2ccnc3[nH]c(-c4cccc(CN(C)C)c4)cc23)c(-c2ccc(NC(=O)N(C)C)cc2)n1` [GSK-1070916], the pEC50 (HCT-116) was 8.10, the pEC50 (COLO 320DM) was 7.02 and the pEC50 (SK-BR-3) was 8.40. The pEC50 (A498) was 7.48, the pEC50 (786-0) was 7.24 and the pEC50 (OVCAR-8) was 7.52. It also gave a pEC50 [1] of 6.45, a pEC50 (U-266) of 6.37 and a pEC50 (SU-DHL-5) of 8.30. The pEC50 (JM1) was 8.15, the pEC50 (Farage) was 8.15 and the pEC50 (MC-CAR) was 8.05. The pEC50 (GA-10) was 8.40, the pEC50 (P3HR-1) was 8.10 and the pEC50 (MC116) was 8.10. It also gave a pEC50 [2] of 7.27, a pEC50 (JVM-3) of 8.70 and a pEC50 [3] of 8.52. The pEC50 (MV4-11) was 8.15, the pEC50 [4] was 7.59 and the pEC50 [5] was 8.40. For the same compound, the pEC50 (MOLT-16) was 8.52, the pEC50 [6] was 6.10 and the Activity (COLO 205) was “Active”. The Activity (MCF7) was “inactive”, the Activity [7] was “Non-Toxic” and the Activity [8] was “Non-Toxic”. It also gave an MST (HL-60) of 44 days, a T1/2 [9] of 4.5 h and a T1/2 [10] greater than 8 h. For the same compound, the MST (MV-4-11 (human)) was 103 days.
